From ChEMBL document CHEMBL3046326, “Screening of dialkoxybenzenes and disubstituted cyclopentene derivatives against the cabbage looper, Trichoplusia ni, for the discovery of new feeding and oviposition deterrents” (J Agric Food Chem, 2007)

What was measured:
Trichoplusia ni [1] = test: Oviposition deterrent activity against adult female Trichoplusia ni (cabbage looper) moths introduced along with male moths into oviposition cage containing compound pretreated cabbage leaves assessed as eggs laying on the leaf disks at 0.25% after 48 hr by oviposition choice bioassay; type: functional
In short: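 Choice test with moths from larvae reared on normal diet from neonate to pupation. Pupae were sexed and held separately until emergence. Cabbage leaves were treated with test substance at 0.25% or left as control, and eggs per leaf were counted after 48 h. ODI = [(C − T)/(C + T)] × 100 from egg numbers on control and treated leaves.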

Trichoplusia ni [2] = test: Toxicity against third-instar larval stage of Trichoplusia ni (cabbage looper) assessed as mortality measured after 24 hr by contact toxicity bioassay; type: functional
In short: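 Third-instar larvae were hand-sprayed directly with test solutions in filter-paper-lined Petri dishes, then moved to dishes holding a small piece of artificial diet. Mortality was recorded at 24 h.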

Trichoplusia ni [3] = test: Toxicity against third-instar larval stage of Trichoplusia ni (cabbage looper) assessed as mortality at 0.25% measured after 24 hr by contact toxicity bioassay; type: functional
In short: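 Third-instar larvae were sprayed directly with test solution at 0.25% in filter-paper-lined Petri dishes. They were then moved to dishes holding a small piece of artificial diet. Mortality was scored 24 h after spraying. The test applied only to compounds giving >50% feeding deterrence at 50 µg/cm².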

Trichoplusia ni [4] = test: Feeding deterrent activity against freshly molted third-instar larval stage of Trichoplusia ni (cabbage looper) after 3 to 5 hr by leaf disk choice bioassay; type: functional, organism-based
In short: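 Choice test: freshly molted third instar larvae, starved 4–5 h, offered two leaf disks, one painted on each side with 10 µL test solution and one with carrier solvent only. Twenty-five larvae per treatment. Ended when ~50% of the control disk was eaten (normally 3–5 h). Consumed areas measured. DC50 derived by linear regression of at least four concentrations (3.12–25 µg/cm²).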

Trichoplusia ni [5] = test: Feeding deterrent activity against freshly molted third-instar larval stage of Trichoplusia ni (cabbage looper), Trichoplusia ni at 50 ug/cm'2 after 3 to 5 hr by leaf disk choice bioassay; type: functional
In short: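 Leaf disk choice with freshly molted third instar larvae starved 4–5 h. One disk was painted on each side with 10 µL solution giving 50 µg/cm², the other with carrier solvent. Twenty-five larvae per treatment, stopped at ~50% control disk consumption (3–5 h). Deterrence = [(C − T)/(C + T)] × 100 from consumed areas; mean ± SE, Tukey's test p < 0.05.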

Compound | Activity (Trichoplusia ni [1]) [%] | LC50 (Trichoplusia ni [2]) [%] | mortality (Trichoplusia ni [3]) [%] | DC50 (Trichoplusia ni [4]) [microg/cm2] | Activity (Trichoplusia ni [5]) [%]
CCOc1ccc(OC)cc1 [1-methoxy-4-ethoxybenzene] | 6 | 0.03 | 23.3 | 34.6 | 80.2
CCCOc1ccc(OCC)cc1 [4-ETHOXY-1-PROPOXYBENZENE] | 56.6 | 0.03 | 96.8 | 23.4 | 53.4
CCCCCOc1ccccc1OCCCC [1-butoxy-2-pentoxybenzene] | 28.7 | – | 6.7 | 16.8 | 98
C=CCOc1ccc(OC)cc1 [1-allyloxy-4-methoxybenzene] | 5.4 | – | 10 | 27.9 | 82.4
CCCCCOc1cccc(OCCCC)c1 [1-butyloxy-3-pentoxybenzene] | 25.9 | – | 30 | 14.4 | 84.1
CCCOCC[C@@H]1CC=C[C@@H]1OCCC (racemic) | 41.8 | – | 37.5 | 32.6 | 66.7
CCOc1ccc(OCC)cc1 [1,4-DIETHOXYBENZENE] | 74.7 | 0.03 | 100 | 25.9 | 80.8
CCCCCOc1ccc(OCCCC)cc1 [1-butyloxy-4-pentoxybenzene] | 50.1 | – | 58.1 | 14.5 | 83.4
CCCCOc1cccc(OC)c1 [1-butyloxy-3-methoxybenzene] | 25.9 | – | 30 | 14.4 | 84.1
CCCCOCC[C@@H]1CC=C[C@@H]1OCCCC (racemic) | 29.5 | – | 30 | 29.2 | 76
C=CCOc1ccccc1OCCC [1-allyloxy-2-propoxybenzene] | 66.7 | – | 23.3 | 30 | 67.8
CCCCCOc1ccc(OCCC)cc1 [1-propoxy-4-pentoxybenzene] | 9.6 | – | 53.1 | 39.7 | 53.4
CCCCOc1ccccc1OCCC [1-propoxy-2-butoxybenzene] | 31.7 | – | 13.8 | 19.4 | 100
CCCOc1cccc(OCCC(C)C)c1 [3-PROPOXY-1-ISOPENTOXYBENZENE] | 35.7 | – | 20.8 | 19.8 | 82.6
CC(C)CCOc1ccccc1OCCC(C)C [1,2-DIISOPENTOXYBENZENE] | 11.5 | – | 40 | 19.6 | 69.9
C=CCOc1ccc(OCCCC)cc1 [1-allyloxy-4-butoxybenzene] | 16.8 | – | 10 | 22.6 | 84
CCCCOc1ccc(OCC)cc1 [1-butyloxy-4-ethoxybenzene] | 50.1 | – | 58.1 | 14.5 | 83.4
C=CCOc1ccc(OCC)cc1 [1-allyloxy-4-ethoxybenzene] | 5.4 | – | 10 | 27.9 | 82.4

Compound | Activity (Trichoplusia ni [1]) [%] | LC50 (Trichoplusia ni [2]) [%] | mortality (Trichoplusia ni [3]) [%] | DC50 (Trichoplusia ni [4]) [microg/cm2] | Activity (Trichoplusia ni [5]) [%]
CCCCOc1ccccc1OCC [1-ethoxy-2-butoxybenzene] | 28.7 | – | 6.7 | 24.1 | 71
CCCCCOc1cccc(OCCC)c1 [1-propoxy-3-pentoxybenzene] | 2.7 | – | 50 | 21.5 | 98
COc1cccc(OCCC(C)C)c1 [1-isopentyloxy-3-methoxybenzene] | 35.7 | – | 20.8 | 19.8 | 82.6
CCCOc1cccc(OCCC)c1 [1,3-DIPROPOXYBENZENE] | 33 | – | 76.7 | 26.8 | 96.9
CCCCOc1ccc(OCCC)cc1 [1-butyloxy-4-propoxybenzene] | 50.1 | – | 58.1 | 14.5 | 83.4
CCCCOc1cccc(OCC)c1 [1-butyloxy-3-ethoxybenzene] | 25.9 | – | 30 | 14.4 | 84.1
CCOc1cccc(OCCC(C)C)c1 [1-isopentyloxy-3-ethoxybenzene] | 35.7 | – | 20.8 | 19.8 | 82.6
CCCOc1ccc(OCCC)cc1 [1,4-DIPROPOXYBENZENE] | 11.8 | – | 22.6 | 20.3 | 96
CC(C)CCOCC[C@@H]1CC=C[C@@H]1OCCC(C)C (racemic) | 47 | – | 44.8 | 34.4 | 58.6
CCCCOc1ccccc1OCCC(C)C [1-isopentoxy-2-butoxybenzene] | 29.4 | – | 10 | 32.5 | 66.9
C=CCOc1ccccc1OCC [1-allyloxy-2-ethoxybenzene] | 66.7 | – | 23.3 | 30 | 67.8
C=CCOc1ccccc1OCCCC [1-allyloxy-2-butoxybenzene] | 66.7 | – | 23.3 | 30 | 67.8
C=CCOc1ccc(OCC=C)cc1 [1,4-DIALLYLOXYBENZENE] | 14.1 | – | 16 | 23.9 | 96.9
COc1ccccc1OCCC(C)C [1-isopentoxy-2-methoxybenzene] | 29.4 | – | 10 | 32.5 | 66.9
C=CCOc1ccccc1OCCCCC [1-allyloxy-2-pentoxybenzene] | 66.7 | – | 23.3 | 30 | 67.8
CCCCCOc1ccc(OC)cc1 [1-methoxy-4-pentoxybenzene] | 6 | – | 23.3 | 34.6 | 80.2
C=CCOc1ccc(OCCC(C)C)cc1 [1-allyloxy-4-isopentoxybenzene] | 18.8 | – | 7 | 15.7 | 75.1
